UCH37 inh – inhibitors of human deubiquitinating enzyme UCH37; Q9Y5K5; purified proteasome/UCH37, Ub-AMC cleavage fluorescence; inhibition, % (concentration not given with the values); 330,000 compounds, 0.33% hits; AID 588478;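 active = mean inhibition over replicate wells above about 20%, limit read from the data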;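 also: 0% = compound-free wells with enzyme and 100% = wells lacking proteasome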
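Signal – fluorescence, ex 355 nm, em 460 nm · System – Proteasome-bound UCH37 · Input – 0.15 nM proteasome as dispensed · Timing – 30 min preincubation with enzyme, 25 min cleavage at room temperature · Read-out basis – percent inhibition of cleavage signal versus uninhibited and no-proteasome wells · Medium – Tris-HCl pH 7.4 with ATP-MgCl2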
PAFAH1B3 FP inh – PAFAH1B3 (human) inhibition; inhibition, % at 3.39 µM; 340,000 compounds, 0.28% hits; AID 492972; Q15102; recombinant PAFAH1B3, FP-rhodamine probe, fluorescence polarization;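 active = inhibition above the screen-wide average of all tested compounds plus 3 SD, cut at about 25% in these data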;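 also: 0% = enzyme with DMSO only and 100% = wells lacking PAFAH1B3 protein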
PAFAH2 inh – PAFAH2 (human) inhibition | Q99487 | recombinant PAFAH2, FP-rhodamine activity probe, fluorescence polarization | inhibition, % at 3.39 µM | 340,000 compounds, 0.99% hits | AID 492956;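 active = inhibition above the mean over all tested compounds plus 3 SD, cut at about 30% in these data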;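 also: inhibitors block probe labeling of enzyme so polarization drops; 0% = enzyme with DMSO and 100% = wells lacking PAFAH2 protein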
PAFAH1B2 FP inh – blocks human PAF acetylhydrolase 1b catalytic subunit 2. P68402. recombinant PAFAH1B2, FP-rhodamine activity probe, fluorescence polarization. inhibition, % at 3.39 µM. 340,000 compounds, 1.2% hits;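 active = inhibition above the mean of all tested compounds plus 3 SD, cut at about 24% in these data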;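 also: 0% = enzyme with DMSO and 100% = wells lacking PAFAH1B2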
Target sequence (P68402 whole entry, looked up): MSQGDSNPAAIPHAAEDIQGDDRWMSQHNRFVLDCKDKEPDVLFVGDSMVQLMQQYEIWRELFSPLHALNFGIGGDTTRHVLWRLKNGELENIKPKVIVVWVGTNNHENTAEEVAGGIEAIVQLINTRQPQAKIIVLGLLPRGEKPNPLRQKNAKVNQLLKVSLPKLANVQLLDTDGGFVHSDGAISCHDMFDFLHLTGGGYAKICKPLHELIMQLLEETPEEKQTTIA
GRIN3A LBD mod – modulators (binders) of human NR3A ligand-binding domain; AID 1259313; NR3A LBD differential scanning fluorimetry, Tm shift; 0% = protein alone, 100% = glycine-bound protein; 340,000 compounds, 2.5% hits; Tm shift relative to glycine control, % at 25 µM;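 active = melting temperature shift of at least 10% of the positive control shift, at one fixed dose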
pPAFAH FP inh – pPAFAH (human) enzyme inhibition; Q13093; recombinant pPAFAH, FP-rhodamine probe fluorescence polarization; inhibition, % at 3.39 µM; 330,000 compounds, 1.5% hits; AID 463082;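 active = inhibition above the mean inhibition across the screen plus 3 SD, cut at about 25% in these data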;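 also: inhibitors block binding of the rhodamine activity-based probe so polarization drops; 0% = enzyme with DMSO and 100% = wells lacking pPAFAH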
Target sequence (Q13093 whole entry, looked up): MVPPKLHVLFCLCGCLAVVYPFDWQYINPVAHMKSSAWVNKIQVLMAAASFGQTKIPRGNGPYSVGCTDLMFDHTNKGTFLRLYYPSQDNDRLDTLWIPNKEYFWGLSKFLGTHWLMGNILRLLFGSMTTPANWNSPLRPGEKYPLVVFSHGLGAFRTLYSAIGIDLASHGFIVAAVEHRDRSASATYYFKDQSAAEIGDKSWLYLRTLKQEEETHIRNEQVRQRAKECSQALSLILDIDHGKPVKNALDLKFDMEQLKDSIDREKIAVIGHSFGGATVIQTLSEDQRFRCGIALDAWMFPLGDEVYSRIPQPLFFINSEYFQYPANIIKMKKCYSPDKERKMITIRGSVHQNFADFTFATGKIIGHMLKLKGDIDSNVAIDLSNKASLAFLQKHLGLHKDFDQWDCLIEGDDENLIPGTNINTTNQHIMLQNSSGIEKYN
Active calls of the source: *; i = inactive; . = not tested or not shown. Sampled rows, rich in hits. Any-hit rate of the full collection: about 4.8%.

SMILES | UCH37 inh | PAFAH1B3 FP inh | PAFAH2 inh | PAFAH1B2 FP inh | GRIN3A LBD mod | pPAFAH FP inh
COc1ccccc1N=c1oc2cc(O)ccc2cc1C(N)=O | i | 1 | 15 | -2 | -10 | 22
CCOC(=O)C(=O)N(Nc1ccc(C)cc1)c1ccc(C)cc1 | 1 | 1 | 10 | -1 | 11* | 4
COc1ccc(Cl)cc1-c1nc(-c2ccc(NC(=O)c3ccncc3)cc2)no1 | 6 | -41 | -64 | -27 | 26* | -10
CCC(=O)Nc1ccc(Cl)c(NC(=S)NC(=O)COc2ccccc2)c1 | 2 | 6 | 6 | 3 | -9 | 2
C[C@H](CO)N1C[C@H](C)[C@@H](CN(C)C(=O)Nc2ccc(C(F)(F)F)cc2)Oc2c(NC(=O)Nc3ccccc3)cccc2C1=O | 2 | -9 | -9 | 57* | 15* | 1
Cc1ccc(O)c(-c2cc(C(=O)Nc3cccnc3)[nH]n2)c1 | 4 | 1 | -3 | 2 | 29* | 0
CCC1(C)CC(C(CC(=O)O)c2ccc(C)cc2)CCO1 (stereo not given) | 4 | 6 | 0 | 4 | 11* | 4
O=C(CC(=O)c1ccccc1)Nc1ccc([N+](=O)[O-])cc1 | 6 | 6 | 5 | 4 | 20* | .
Cc1ccc(NS(=O)(=O)c2ccc(CCC(=O)NCc3ccccn3)cc2)cc1 | 1 | -3 | 3 | 7 | 1 | 32*
COC(=O)c1ccc(-n2c(C)cc(C=Nn3cnnc3)c2C)cc1 | 4 | . | . | . | . | .
C=CCN1C(=O)/C(=C/C(=O)OC)SC1=NNC(=O)c1ccccc1 | 4 | . | . | . | . | .
O=C(Cc1ccccc1)NCCSCc1ccc(Cl)cc1 | 0 | 12 | 5 | 29* | 0 | 24
O=C(/C=C/Nc1ccc(Br)cn1)c1cccc(OC(F)F)c1 | 4 | 2 | 3 | 0 | 14* | 5
COc1cccc(COC(=O)c2cc(S(=O)(=O)N3CCCCC3)ccc2N2CCOCC2)c1OC | 4 | 4 | 6 | 5 | 19* | -1
c1ccc(-c2csc3ncnc(NCC4COc5ccccc5O4)c23)cc1 (stereo not given) | -2 | 6 | -2 | 5 | -1 | 34*
COc1ccc(/C=N/NC(=O)c2cc3c(OC)ccc(OC)c3[nH]2)cc1O | . | 22 | 5 | 29* | -5 | 24
O=C(CNC(=O)c1cccs1)NN=Cc1ccco1 | -2 | . | . | . | . | .
O=C(O)Cc1sc(N/N=C\c2ccncc2)nc1-c1ccccc1 | . | 1 | 4 | -1 | -3 | 25*
O=C(COc1cccc(NC(=O)c2cccc([N+](=O)[O-])c2)c1)c1ccc(F)cc1 | -1 | 5 | -25 | -5 | 1 | 8
CCN1CCN(S(=O)(=O)c2ccc(Cl)c(C(=O)NC3CCCC3)c2)CC1 | 2 | -5 | 6 | 11 | 1 | 3
O=C(NN=C1CCCc2oc(C(=O)O)cc21)c1ccccc1 | 12 | . | . | . | . | .
Cc1cc(C(=O)OCC(=O)Nc2ccc(F)cc2F)c(C)o1 | 0 | 3 | 45* | 9 | -3 | 4
NS(=O)(=O)c1ccc(-c2ccc(C=O)o2)cc1 | 5 | . | . | . | 0 | 4
O=C(N/N=C/c1ccc([N+](=O)[O-])o1)c1cn(-c2ccccc2)nc1-c1ccccc1 | . | 7 | -4 | -1 | 13* | 27*
CC1=C(/C=C/C(=O)O)C(C)(C)CCC1 | 6 | -1 | -4 | 15 | 0 | 4
SMILES | UCH37 inh | PAFAH1B3 FP inh | PAFAH2 inh | PAFAH1B2 FP inh | GRIN3A LBD mod | pPAFAH FP inh
Fc1ccc(C=NNC(=S)Nc2cccnc2)cc1F | -1 | . | . | . | . | .
O=C(Nc1ccc(S(=O)(=O)Nc2cnc3ccccc3n2)cc1)c1ccc(Cl)c([N+](=O)[O-])c1 | -5 | 6 | -2 | 24 | 24* | 15
COc1ccccc1NCc1cc(=O)oc2c(C)c(O)ccc12 | -7 | 2 | 9 | 1 | -10 | 11
COc1cccc(CN(CC2CCCO2)S(=O)(=O)c2ccc(-n3cnnn3)c(OC)c2)c1 (stereo not given) | 1 | 0 | 3 | 5 | 10* | 3
O=[N+]([O-])c1ccc(S(=O)(=O)NN=Cc2cccs2)cc1 | -1 | . | . | . | . | .
O=C(NN=Cc1ccc(COc2ccc([N+](=O)[O-])cc2)o1)c1ccc(Cl)cc1 | 4 | . | . | . | . | .
CC[C@@]1(c2ccccc2)C(=O)N(C(=O)OC)N1C(=O)OC | 2 | 4 | -2 | 2 | 2 | 2
CC(=NNc1ccc(F)cc1F)c1ccc(N2CCOCC2)cc1 | 5 | . | . | . | . | .
Cc1cc(=O)oc2c3c(cc(OCC(=O)NC(Cc4ccc(Cl)cc4)C(=O)O)c12)OC(C)(C)CC3 (stereo not given) | -462 | 4 | 33* | 58* | -2 | 27*
Cc1ccccc1CSc1nc2c(c(=O)[nH]1)CCCC2 | 0 | . | . | . | . | 51*
CC(C)(C)NC(=O)CCN(N=Cc1ccncc1)C1=NS(=O)(=O)c2ccccc21 | 10 | . | . | . | . | .
Cc1cccc(C=NNC(=O)c2csnn2)c1 | 4 | . | . | . | . | .
S=c1[nH]nc(-c2ccc(Br)cc2)n1Cc1ccccc1 | 4 | 14 | 6 | 22 | 14* | 0
C[C@@H]1CN([C@H](C)CO)C(=O)c2cc(NC(=O)Nc3ccc(C(F)(F)F)cc3)ccc2O[C@H]1CN(C)Cc1ccc(Cl)c(Cl)c1 | 4 | -26 | -26 | -10 | 32* | -17
CCOc1cccc(C(=O)Nc2ccc3ccccc3c2)c1 | -1 | -2 | -11 | 3 | 30* | -1
S=C(Nc1ccccc1)Nc1ccc(OCc2ccc(Cl)cc2Cl)cc1 | 4 | 0 | 0 | 2 | 14* | 1
COc1ccc(C2(C(=O)NCCc3ccccc3)CCCC2)cc1 | 6 | 2 | -2 | 4 | 0 | 4
CCNc1ccc(C(=O)NN=Cc2c(C)nn(-c3ccccc3)c2N2CCCC2)cc1[N+](=O)[O-] | 7 | . | . | . | . | .
CC(C)NS(=O)(=O)c1ccc(CCC(=O)NCc2ccccn2)cc1 | 3 | 17 | 8 | 3 | 2 | -3
COc1ccc(Cl)cc1NC(=O)CC(C)=NNC(=O)c1ccccc1Cl | 4 | . | . | . | . | .
CCNc1nc(NC(C)C)nc(Oc2ccc(C=NO)cc2)n1 | 2 | . | . | . | . | .
CCNc1ccccc(C(=O)/C=C/c2ccc3c(c2)OCO3)c1=O | 6 | 8 | 30* | 5 | -2 | 32*
O=C(Nc1ccccn1)C1(c2ccccc2)CCCC1 | 1 | 2 | -4 | 26* | -3 | 1
